The record followed here is ChEMBL document CHEMBL1772966, “3,5-Bis(benzylidene)-1-[3-(2-hydroxyethylthio)propanoyl]piperidin-4-ones: a novel cluster of potent tumor-selective cytotoxins” (J Med Chem, 2011).

Data set [1] has as its system HL-60. In words: Cytotoxicity against human HL60 cells after 48 hrs. In kind it is functional. The conditions noted are these: HL-60, 48 h.
Another data set deals with L1210. In words: Anticancer activity against mouse L1210 cells after 48 hrs. Particulars: L1210, 48 h. In kind it is functional, cell-based.
Data set [2] in a line: Cytotoxicity against human HGF cells after 48 hrs. In kind it is cell-based.
The nature of data set [3]: Cytotoxicity against human HPLF cells after 48 hrs. In kind it is cell-based.
Data set [4] has as its system HSC-2. In words: Cytotoxicity against human HSC2 cells after 48 hrs. Particulars: HSC-2, 48 h. In kind it is functional.
Data set [5] has as its system HSC-4. In words: Selectivity index, ratio of average CC50 for normal human cell line to CC50 for human HSC4 cells.
In data set [6] the test system is HSC-4. In words: Cytotoxicity against human HSC4 cells after 48 hrs. In kind it is functional. Particulars: HSC-4, 48 h.
The test system of data set [7] is CCRF-CEM. In words: Ratio of melphalan IC50 to compound IC50 for human CEM cells. In kind it is functional.
Data set [8] concerns Mus musculus. In words: Toxicity in mouse assessed as mortality at 30 to 300 mg/kg, ip after 0.5 to 4 hrs. The data set is classed as organism-based. Further details: dose 30-300 mg/kg, route intraperitoneal. The conditions noted are these: in vivo. The procedure, abridged: (§1)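 Mice dosed intraperitoneally at 30, 100 and 300 mg/kg; animals observed for deaths and neurological deficit at 0.5 and 4 h after injection.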

The test system of data set [9] is Rattus norvegicus. In words: Neurotoxicity in rat at 50 mg/kg, po measured upto 4 hrs by rotarod method. The conditions noted are these: in vivo. Also on record: dose 50 mg/kg, route oral. The data set is classed as toxicity, organism-based. The procedure, abridged: (§2)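 Rats given a single oral dose of 50 mg/kg; monitored intermittently over 4 h for fatalities and neurological deficit.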
(In general: In the rotarod test animals must keep their balance on a rotating rod.)

A short description of data set [10]: Cytotoxicity against human HPC cells after 48 hrs. The data set is classed as cell-based.
For data set [11], the system named is CCRF-CEM. In words: Anticancer activity against human CEM cells after 72 hrs. In kind it is functional, cell-based.
Data set [12] relates to HSC-3. In words: Cytotoxicity against human HSC3 cells after 48 hrs. In kind it is functional. Particulars: HSC-3, 48 h.
The subject of data set [13] is Rattus norvegicus. In words: Toxicity in rat assessed as mortality at 50 mg/kg, po measured upto 4 hrs. The data set is classed as organism-based. Further details: dose 50 mg/kg, route oral. Particulars: in vivo. The essentials:
as §2

Data set [14] is described as follows: Anticancer activity against human Molt4/C8 cells after 72 hrs. In kind it is functional, cell-based. The conditions noted are these: MOLT-4, 72 h.
Data set [15] has as its system Mus musculus. In words: Neurotoxicity in mouse at 30 to 300 mg/kg, ip after 0.5 to 4 hrs by rotarod method. The data set is classed as toxicity, organism-based. Also on record: dose 30-300 mg/kg, route intraperitoneal. The conditions noted are these: in vivo. The essentials: as §1
Data set [16] has as its system HL-60. In words: Selectivity index, ratio of average CC50 for normal human cell line to CC50 for human HL-60 cells.
Data set [17] concerns HSC-3. In words: Selectivity index, ratio of average CC50 for normal human cell line to CC50 for human HSC3 cells.
Data set [18] relates to HSC-2. In words: Selectivity index, ratio of average CC50 for normal human cell line to CC50 for human HSC2 cells.
Data set [19] is described as follows: Toxicity in mouse harboring P-388 cells. In kind it is organism-based.
The nature of data set [20]: Toxicity in mouse harboring L1210 cells. The data set is classed as organism-based.
The test system of the next data set is HT-29. In words: Anticancer activity against human HT-29 cells. The data set is classed as functional, cell-based.

What is called CC50 is the concentration giving 50% cytotoxicity. The term IC50 denotes the concentration at which inhibition is half-maximal. A low value points to higher potency. On to `Cc1ccc(/C=C2\CN(C(=O)CCSCCO)C/C(=C\c3ccc(C)cc3)C2=O)cc1`, for which the CC50 amounted to 2.1 µM in the data set on HL-60 [1], 0.89 µM in the data set on HSC-2 [4], 1.2 µM in the data set on HSC-4 [6] and 1.7 µM in the data set on HSC-3 [12]. The IC50 came to 5.91 µM in the data set on L1210, 1.1 µM with CCRF-CEM [11] and 1.85 µM in data set [14]. The cytotoxic concentration (CC50) at 48 h in [2] amounted to 9.1 µM; in [3], 8.4 µM; in data set [10] it was 7.5 µM. Besides, the Ratio in the data set with HSC-4 [5] stood at 6.9; with HL-60 [16], 4; with HSC-3 [17] it was 4.9; with HSC-2 [18] it was 9.4. In addition, the “Ratio IC50” value in the data set on CCRF-CEM [7] came out at 2.3. Further, the Activity result in the data set on Mus musculus [8], in the data set on Rattus norvegicus [9], in the data set with Rattus norvegicus [13] and in the data set on Mus musculus [15] was “Non-toxic” throughout.

The term LD50 denotes the dose expected to kill half of the subjects tested. As for `N[C@@H](Cc1ccc(N(CCCl)CCCl)cc1)C(=O)O` [MELPHALAN], the LD50 in [19] and in data set [20] was 21.7 mg/kg throughout. Moreover, the cytotoxic concentration (CC50) with HL-60 [1] turned out to be 1.4 µM; in the data set with HSC-2 [4], 8.7 µM; in the data set with HSC-4 [6] it was 32 µM; with HSC-3 [12], 25 µM. Besides, the Ratio is 6.6 in the data set on HSC-4 [5], 150 with HL-60 [16], 8.4 in the data set with HSC-3 [17] and 24.1 with HSC-2 [18]. Further, in the data set on HT-29, the midpoint of inhibition, the IC50, lay at 46.8 µM.
